From ChEMBL document CHEMBL1146075, “Synthesis and anti-BVDV activity of acridones as new potential antiviral agents” (J Med Chem, 2006)
Converted amounts (≈) assume the structure as drawn. The source made the active and inactive calls. No cut-off for these calls is given here.

Assays:
[1] = system: Bovine viral diarrhea virus 1; assay: Antiviral activity against BVDV NADL in MDBK cells; assay type: functional, organism-based; conditions: Bovine viral diarrhea virus isolates and strains
Procedure, shortened: (§1)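 MDBK cells seeded 20 × 10^3/well in MEM with 5% heat-inactivated FCS, confluent after 24 h; serial 3-fold compound dilutions added, then virus at MOI 0.5 (line 2: NADL F224S mutant). 5 days at 37 °C, then ethanol fixation and Giemsa staining. CPE scored microscopically 0–10 per well. EC50 by logarithmic interpolation; mean ± SD of at least three experiments.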

[2] = system: MDBK441; assay: Cytotoxicity against MDBK cells; assay type: functional; conditions: Bos taurus
Procedure, shortened: (§2)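 Cells seeded the day before, then given serial compound dilutions and left to proliferate 3 days at 37 °C. MDBK: 10^4/well in MEM-FCS. Huh 5-2: 5 × 10^3/well in complete DMEM. Cell number read by MTS/PMS. CC50 is the concentration inhibiting cell growth by 50%.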

[3] = system: MDBK441; assay: Selectivity index (CC50/EC50) for inhibition of BVDV NADL in MDBK cells; assay type: functional
Procedure, shortened: (§3)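 SI = CC50/EC50. EC50 comes from a 5-day Giemsa-stained CPE assay in MDBK cells at MOI 0.5; CC50 from a 3-day MTS/PMS proliferation assay. Means of at least three experiments. Line 10 uses the NADL F224S mutant.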

[4] = system: Human alphaherpesvirus 1; assay: Antiviral activity against HSV1 KOS in E6SM cells; assay type: functional, organism-based
[5] = system: Human alphaherpesvirus 2; assay: Antiviral activity against HSV2 G in E6SM cells; assay type: functional, organism-based
[6] = system: Vaccinia virus; assay: Antiviral activity against vaccinia virus in E6SM cells; assay type: functional, organism-based; conditions: Orthopoxvirus vaccinia
[7] = system: Vesicular stomatitis virus; assay: Antiviral activity against vesicular stomatitis virus in E6SM cells; assay type: functional, organism-based
[8] = system: Human betaherpesvirus 5; assay: Antiviral activity against HCMV AD169 in human embryonic lung cells; assay type: functional, organism-based
[9] = system: Human betaherpesvirus 5; assay: Antiviral activity against HCMV Davis in human embryonic lung cells; assay type: functional, organism-based
[10] = system: Respiratory syncytial virus; assay: Antiviral activity against respiratory syncytial virus […] in HeLa cells; assay type: functional, organism-based
[11] = system: Coxsackievirus B4; assay: Antiviral activity against coxsackie virus B4 in vero cells; assay type: functional, organism-based
[12] = system: Human respirovirus 3; assay: Antiviral activity against parainfluenza3 virus in vero cells; assay type: functional, organism-based
[13] = system: Mammalian orthoreovirus 1; assay: Antiviral activity against Reovirus1 in vero cells; assay type: functional, organism-based
[14] = system: Sindbis virus; assay: Antiviral activity against sindbis virus in vero cells; assay type: functional, organism-based
[15] = system: Punta Toro virus; assay: Antiviral activity against Punta Toro virus in vero cells; assay type: functional, organism-based
[16] = system: Human immunodeficiency virus 1; assay: Antiviral activity against HIV1 3B in MT4 cells; assay type: functional, organism-based
[17] = system: Human immunodeficiency virus 2; assay: Antiviral activity against HIV2 ROD in MT4 cells; assay type: functional, organism-based
[18] = system: MDBK441; assay: Inhibition of BVDV NADL RNA production in MDBK cells; assay type: functional, cell-based; conditions: Bos taurus
Procedure, shortened: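 Viral RNA came from supernatant, total cellular RNA by kit. One-step TaqMan RT-qPCR: UNG 50 °C 2 min; RT 60 °C 30 min; 95 °C 5 min; 40 cycles of 94 °C 20 s and 62 °C 1 min. Three replicate reactions per sample.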

[19] = system: MDBK441; assay: Inhibition of BVDV NADL production in MDBK cells; assay type: functional, cell-based; conditions: Bos taurus
Procedure, shortened: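 Supernatants were titrated on MDBK cells seeded at 5 × 10^3/well (10–15% confluent). Cells were infected 24 h later with 10-fold serial dilutions and, after 4 days, ethanol-fixed and Giemsa-stained. CPE was read microscopically; titre by Reed–Muench, as CCID50/mL.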

[20] = system: Bovine viral diarrhea virus 1; assay: Antiviral activity against VP32947-resistant BVDV in MDBK cells; assay type: functional, organism-based; conditions: Bovine viral diarrhea virus isolates and strains; procedure, shortened: as §1
[21] = system: MDBK441; assay: Selectivity index (CC50/EC50) for inhibition of VP32947-resistant BVDV in MDBK cells; assay type: functional; procedure, shortened: as §3
[22] = system: Huh-5-2; assay: Cytotoxicity against human hepatoma Huh5-2 cells; assay type: functional; procedure, shortened: as §2

Structure (SMILES)	EC50 [1]	CC50 [2]	Selectivity index [3]	Activity [4]	Activity [5]	Activity [6]	Activity [7]	Activity [8]	Activity [9]	Activity [10]	Activity [11]	Activity [12]	Activity [13]	Activity [14]	Activity [15]	Activity [16]	Activity [17]	EC50 [20]	Selectivity index [21]	also measured
COc1cc(OC)c2c(=O)c3cc([N+](=O)[O-])c(Cl)cc3n(C)c2c1	> 100 µg/mL	> 100 µg/mL	1	inactive	inactive	inactive	inactive	inactive	inactive	inactive	inactive	inactive	inactive	inactive	inactive	inactive	inactive	–	–	–
COc1cc(OC)c2c(=O)c3cc(N)c(Cl)cc3n(C)c2c1	> 100 µg/mL	> 100 µg/mL	1	inactive	inactive	inactive	inactive	inactive	inactive	inactive	inactive	inactive	inactive	inactive	inactive	inactive	inactive	–	–	–
COc1cc(O)c2c(=O)c3cc([N+](=O)[O-])c(N4CCN(c5ccccn5)CC4)cc3n(C)c2c1	> 100 µg/mL	> 100 µg/mL	1	inactive	inactive	inactive	inactive	inactive	inactive	inactive	inactive	inactive	inactive	inactive	inactive	inactive	inactive	–	–	–
Cn1c2cc(N3CCN(c4ccccn4)CC3)c(N)cc2c(=O)c2c(O)cc(O)cc21	–	> 100 µg/mL	>200	inactive	inactive	inactive	inactive	inactive	inactive	inactive	inactive	inactive	inactive	inactive	inactive	inactive	inactive	2.24 µg/mL (≈ 5.37 µM)	>45	EC50 [18]: 2.3 µg/mL (≈ 5.51 µM); EC50 [19]: 2.01 µg/mL (≈ 4.81 µM); CC50 [22]: 21 µg/mL (≈ 50.3 µM)
CCCN(CCC)CCSc1n[nH]c2c3ccccc3nc-2n1	0.009 µg/mL (≈ 0.0273 µM)	> 1 µg/mL	>111	–	–	–	–	–	–	–	–	–	–	–	–	–	–	> 1 µg/mL	1	–
C[C@@]1(O)[C@H](O)[C@@H](CO)O[C@H]1n1cnc2c(N)ncnc21	0.22 µg/mL (≈ 0.782 µM)	> 14 µg/mL	>63	–	–	–	–	–	–	–	–	–	–	–	–	–	–	0.37 µg/mL (≈ 1.32 µM)	>38	–
